Results as given in ChEMBL document CHEMBL2086333, “Albopunctatone, an antiplasmodial anthrone-anthraquinone from the Australian ascidian Didemnum albopunctatum” (J Nat Prod, 2012).
Active and inactive are the calls of the source. The rule behind the calls is not given here.

What was measured:
[1] = test system: PANC-1; assay: Toxicity against human PANC1 cells at =<40 uM incubated for 72 hrs by resazurin dye reduction assay; type: cell-based; settings: panc-1, 72 h
Procedure, shortened: (§1)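 Adherent cancer cells seeded according to growth rate, compound exposure 72 h at 37 °C, 5% CO2, highest concentration 40 μM. Resazurin at 600 μM final, 4 h, fluorescence 530/595 nm. % growth inhibition scaled between >10% DMSO or 20 μM puromycin (100%) and 0.4% DMSO (0%). Triplicate. IC50 by variable-slope nonlinear regression on log dose.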

[2] = Toxicity against human MDA-M cells at =<40 uM incubated for 72 hrs by resazurin dye reduction assay; type: cell-based; procedure, shortened: as §1
[3] = test system: HEK293; assay: Toxicity against human HEK293 cells at =<40 uM incubated for 72 hrs by resazurin dye reduction assay; type: cell-based; settings: hek293, 72 h
Procedure, shortened: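 HEK293 adherent cells, compound exposure 72 h at 37 °C, 5% CO2, highest concentration 40 μM. Supernatant replaced with 10% Presto Blue in DMEM plus 2 mM glutamax, 3 h, fluorescence 530/595 nm. % inhibition scaled between >10% DMSO or 20 μM puromycin (100%) and 0.4% DMSO (0%). Triplicate. IC50 by variable-slope nonlinear regression.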

[4] = test system: MCF-10A; assay: Toxicity against human MCF10A cells at =<40 uM incubated for 72 hrs by resazurin dye reduction assay; type: cell-based; procedure, shortened: as §1
[5] = test system: BT-474; assay: Toxicity against human BT474 cells at =<40 uM incubated for 72 hrs by resazurin dye reduction assay; type: cell-based; settings: bt-474, 72 h; procedure, shortened: as §1
[6] = test system: BXPC-3; assay: Toxicity against human BxPC3 cells at =<40 uM incubated for 72 hrs by resazurin dye reduction assay; type: cell-based; settings: bxpc-3, 72 h; procedure, shortened: as §1
[7] = Toxicity against human SU8686 cells at =<40 uM incubated for 72 hrs by resazurin dye reduction assay; type: cell-based; settings: su.86.86, 72 h; procedure, shortened: as §1
[8] = test system: Trypanosoma brucei brucei; assay: Antitrypanosomal activity against Trypanosoma brucei brucei up to 40 uM incubated for 48 hrs by Alamar Blue assay; type: functional, organism-based
Procedure, shortened: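 T. b. brucei at 2000 cells/mL in HMI-9 with 10% FCS and penicillin/streptomycin, preincubated 24 h. Compound in DMSO prediluted 1:20 in supplemented DMEM, tested up to 40 μM, 48 h at 37 °C, 5% CO2. Alamar Blue added, 2 h under the same conditions then 22 h RT. Fluorescence ex 535/em 590 nm.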

[9] = Selectivity index, ratio of cytotoxicity against human HEK293 cells to IC50 for chloroquine-sensitive Plasmodium falciparum 3D7; type: toxicity, cell-based; settings: read-out: Selectivity Index
[10] = Selectivity index, ratio of cytotoxicity against human MCF10A cells to IC50 for chloroquine-sensitive Plasmodium falciparum 3D7; type: toxicity, cell-based, MCF-10A; settings: read-out: Selectivity Index
[11] = Selectivity index, ratio of cytotoxicity against human BT474 cells to IC50 for chloroquine-sensitive Plasmodium falciparum 3D7; type: toxicity, cell-based, BT-474; settings: read-out: Selectivity Index
[12] = Selectivity index, ratio of cytotoxicity against human MDA-M cells to IC50 for chloroquine-sensitive Plasmodium falciparum 3D7; type: toxicity, cell-based; settings: read-out: Selectivity Index
[13] = Selectivity index, ratio of cytotoxicity against human PANC1 cells to IC50 for chloroquine-sensitive Plasmodium falciparum 3D7; type: toxicity, cell-based, PANC-1; settings: read-out: Selectivity Index
[14] = Selectivity index, ratio of cytotoxicity against human BxPC3 cells to IC50 for chloroquine-sensitive Plasmodium falciparum 3D7; type: toxicity, cell-based, BXPC-3; settings: read-out: Selectivity Index
[15] = Selectivity index, ratio of cytotoxicity against human SU8686 cells to IC50 for chloroquine-sensitive Plasmodium falciparum 3D7; type: toxicity, cell-based; settings: read-out: Selectivity Index
[16] = test system: Plasmodium falciparum; assay: Antimalarial activity against chloroquine-sensitive Plasmodium falciparum 3D7 assessed as reduction in parasite replication incubated for 72 hrs; settings: 3D7, 72 h
[17] = test system: Plasmodium falciparum; assay: Antimalarial activity against chloroquine-resistant Plasmodium falciparum Dd2 assessed as reduction in parasite replication incubated for 72 hrs; settings: Dd2, 72 h
[18] = test system: Plasmodium falciparum; assay: Antimalarial activity against chloroquine-sensitive Plasmodium falciparum 3D7 assessed as reduction in parasite replication at 40 uM incubated for 72 hrs
[19] = test system: Plasmodium falciparum; assay: Antimalarial activity against chloroquine-resistant Plasmodium falciparum Dd2 assessed as reduction in parasite replication at 40 uM incubated for 72 hrs
[20] = Growth inhibition of human HEK293 cells at 20 uM incubated for 72 hrs by resazurin dye reduction assay; type: cell-based; settings: read-out: GI
[21] = Growth inhibition of human MCF10A cells at 20 uM incubated for 72 hrs by resazurin dye reduction assay; type: cell-based, MCF-10A; settings: read-out: GI
[22] = test system: BT-474; assay: Growth inhibition of human BT474 cells at 20 uM incubated for 72 hrs by resazurin dye reduction assay; type: functional; settings: BT-474, 72 h, read-out: GI
[23] = Growth inhibition of human MDA-M cells at 20 uM incubated for 72 hrs by resazurin dye reduction assay; type: functional; settings: read-out: GI
[24] = test system: PANC-1; assay: Growth inhibition of human PANC1 cells at 20 uM incubated for 72 hrs by resazurin dye reduction assay; type: functional; settings: PANC-1, 72 h, read-out: GI
[25] = test system: BXPC-3; assay: Growth inhibition of human BxPC3 cells at 20 uM incubated for 72 hrs by resazurin dye reduction assay; type: functional; settings: BXPC-3, 72 h, read-out: GI
[26] = Growth inhibition of human SU8686 cells at 20 uM incubated for 72 hrs by resazurin dye reduction assay; type: functional; settings: SU.86.86, 72 h, read-out: GI

With `O=C1c2cccc(O)c2C(=O)c2c1ccc(C1(O)c3cccc(O)c3C(=O)c3c(O)cccc31)c2O` [ALBOPUNCTATONE] the Activity [1] was “Non-toxic”, the Activity [2] was “Non-toxic” and the Activity [3] was “Non-toxic”. The Activity [4] was “Non-toxic”, the Activity [5] was “Non-toxic” and the Activity [6] was “Non-toxic”. For the same compound, the Activity [7] was “Non-toxic”, the Activity [8] was “inactive” and the selectivity ratio [9] was greater than 9.1. For the same compound, the selectivity ratio [10] was greater than 9.1, the selectivity ratio [11] was greater than 9.1 and the selectivity ratio [12] was greater than 9.1. It also gave a selectivity ratio [13] greater than 9.1, a selectivity ratio [14] greater than 9.1 and a selectivity ratio [15] greater than 9.1. It also gave an IC50 [16] of 4400 nM and an IC50 [17] of 5300 nM.

In the case of `C[C@@H]1CC[C@H]2[C@@H](C)C(=O)O[C@@H]3O[C@@]4(C)CC[C@@H]1[C@]32OO4` [ARTEMISININ], the IC50 [16] is reported as 7.2 nM.

In the case of `O=C1c2cccc(O)c2C(=O)c2c(O)cccc21` [DANTHRON], the Activity [1] is reported as “Non-toxic”, the Activity [2] is reported as “Non-toxic” and the Activity [3] is reported as “Non-toxic”. For the same compound, the Activity [4] was “Non-toxic”, the Activity [5] was “Non-toxic” and the Activity [6] was “Non-toxic”. The Activity [7] was “Non-toxic”, the Activity [8] was “inactive” and the Activity [18] was “inactive”. The Activity [19] was “inactive”.

Compound `COc1ccc(C[C@H](N)C(=O)N[C@H]2[C@@H](O)[C@H](n3cnc4c(N(C)C)ncnc43)O[C@@H]2CO)cc1` [PUROMYCIN] has an inhibition at 72 h, 20 µM [20] of 100%, an inhibition at 72 h, 20 µM [21] of 100% and an inhibition of growth at 20 µM [22] of 100%. For the same compound, the inhibition of growth at 20 µM [23] was 100%, the inhibition of growth at 20 µM [24] was 100% and the inhibition of growth at 20 µM [25] was 100%. For the same compound, the inhibition of growth at 20 µM [26] was 100% and the IC50 [16] was 89 nM.
